Data: ChEMBL document CHEMBL1149168, “Discovery and evaluation of potent P1 aryl heterocycle-based thrombin inhibitors” (J Med Chem, 2004)

How the values were obtained:
[1] = Ability to double the activated partial thromboplastin time (2x APTT) in human plasma; assay type: functional
[2] = biological target: Prothrombin (Homo sapiens, UniProt P00734); assay: Inhibitory potency against human thrombin
[3] = Half-life of compound in dog following p.o. administration of 0.5 mg/kg; assay type: ADME, organism-based, Canis lupus familiaris; set-up: dose 0.5 mg/kg, route oral; settings: in vivo, po
Summary of the method: (§1)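 Male beagle dogs (10–12 kg), fasted overnight, were given the inhibitor orally at the stated mg/kg as a solution or suspension in 0.5% methocel. Plasma was stored at –20 °C until HPLC analysis.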

[4] = Maximum plasma concentration of compound in dog following p.o. administration of 0.5 mg/kg; assay type: ADME, organism-based, Canis lupus familiaris; set-up: dose 0.5 mg/kg, route oral; settings: po; summary of the method: as §1
[5] = Half-life of compound in dog following p.o. administration of 1 mg/kg; assay type: ADME, organism-based, Canis lupus familiaris; set-up: dose 1 mg/kg, route oral; settings: in vivo, po; summary of the method: as §1
[6] = Maximum plasma concentration of compound in dog following p.o. administration of 1 mg/kg; assay type: ADME, organism-based, Canis lupus familiaris; set-up: dose 1 mg/kg, route oral; settings: po; summary of the method: as §1
[7] = Half-life of compound in dog following p.o. administration of 0.95 mg/kg; assay type: ADME, organism-based, Canis lupus familiaris; set-up: dose 0.95 mg/kg, route oral; settings: in vivo, po; summary of the method: as §1
[8] = Maximum plasma concentration of compound in dog following p.o. administration of 0.95 mg/kg; assay type: ADME, organism-based, Canis lupus familiaris; set-up: dose 0.95 mg/kg, route oral; settings: po; summary of the method: as §1
[9] = biological target: Coagulation factor X (Homo sapiens, UniProt P00742); assay: Inhibitory potency of compound against human Coagulation factor Xa
[10] = Half life of compound in dog following oral administration; assay type: ADME, organism-based, Canis lupus familiaris; settings: in vivo; summary of the method: as §1
[11] = Oral bioavailability in dog; assay type: ADME, organism-based, Canis lupus familiaris; settings: in vivo
[12] = Maximum plasma concentration of compound in dog following p.o. administration of 0.9 mg/kg; assay type: ADME, organism-based, Canis lupus familiaris; set-up: dose 0.9 mg/kg, route oral; settings: po; summary of the method: as §1
[13] = Half-life of compound in dog following p.o. administration of 0.9 mg/kg; assay type: ADME, organism-based, Canis lupus familiaris; set-up: dose 0.9 mg/kg, route oral; settings: in vivo, po; summary of the method: as §1
[14] = species on record: Canis familiaris; assay: Half life of compound in dog was determined; assay type: ADME, organism-based, Canis lupus familiaris; settings: in vivo
[15] = Oral bioavailability of compound in rhesus macaques; assay type: ADME, organism-based, Macaca mulatta; settings: rhesus monkey, in vivo
[16] = Oral bioavailability of compound in rat; assay type: ADME, organism-based; settings: in vivo

Sequence of Coagulation factor X (P00742 41-179 limits assumed): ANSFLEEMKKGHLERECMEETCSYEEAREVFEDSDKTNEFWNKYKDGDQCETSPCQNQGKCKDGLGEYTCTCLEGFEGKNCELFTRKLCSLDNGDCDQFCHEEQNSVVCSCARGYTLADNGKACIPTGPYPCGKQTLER
Sequence of Coagulation factor X (P00742 235-488 limits assumed): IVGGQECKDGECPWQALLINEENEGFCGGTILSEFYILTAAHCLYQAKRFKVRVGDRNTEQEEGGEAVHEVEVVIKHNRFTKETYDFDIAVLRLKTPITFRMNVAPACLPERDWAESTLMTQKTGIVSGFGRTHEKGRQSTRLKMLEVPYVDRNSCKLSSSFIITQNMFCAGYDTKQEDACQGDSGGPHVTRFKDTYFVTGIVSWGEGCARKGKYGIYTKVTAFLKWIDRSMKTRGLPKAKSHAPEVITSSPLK

Row | SMILES | 2x APTT [1] | Ki [2] | further results
1 | Cc1ccc(NS(=O)(=O)Cc2ccccc2)c(=O)n1CC(=O)NCc1cc(Cl)ccc1-n1cncn1 | 0.36 µM | 0.16 nM | –
2 | N[C@H](Cc1ccccc1)C(=O)N1CCC[C@H]1CC(=O)NCc1ccccc1-n1cncn1 | – | 1.06 nM | –
3 | O=C(Cn1ccnc(NCC(F)(F)c2ccccn2)c1=O)NCc1ccccc1-n1cncn1 | 2.06 µM | 16 nM | –
4 | O=C(Cn1ccnc(NCC(F)(F)c2cccc[n+]2[O-])c1=O)NCc1cc(Cl)ccc1-n1cncn1 | 0.26 µM | 0.085 nM | –
5 | O=C(Cn1c(Cl)cnc(NCC(F)(F)c2ccccn2)c1=O)NCc1cccc(Cl)c1 | 0.79 µM | 0.44 nM | –
6 | O=C(Cn1c(Cl)cnc(NCC(F)(F)c2ccccn2)c1=O)NCc1ncccc1-n1cnnn1 | 0.25 µM | 0.14 nM | –
7 | O=C(Cn1c(Cl)cnc(NCC(F)(F)c2ccccn2)c1=O)NCc1ccccc1-n1ccnc1 | 1.29 µM | 6.3 nM | –
8 | O=C(Cn1c(Cl)cnc(NCC(F)(F)c2cccc[n+]2[O-])c1=O)NCc1ccccc1-n1cnnn1 | 0.2 µM | 0.05 nM | –
9 | O=C(Cn1c(Cl)cnc(NCC(F)(F)c2ccccn2)c1=O)NCc1ccccc1-c1nnn[nH]1 | – | 940 nM | –
10 | O=C(Cn1c(Cl)cnc(NCC(F)(F)c2ccccn2)c1=O)NCc1ccccc1-n1cncn1 | 0.23 µM | 0.45 nM | half-life [3]: 210 min; Cmax [4]: 1130 nM
11 | Cn1nnnc1-c1ccccc1CNC(=O)Cn1c(Cl)cnc(NCC(F)(F)c2ccccn2)c1=O | 0.34 µM | 1.2 nM | –
12 | N[C@H](Cc1ccccc1)C(=O)N1CCC[C@H]1CC(=O)NCc1cc(Cl)ccc1-n1cnnn1 | 0.23 µM | 0.33 nM | –
13 | O=C(Cn1c(Cl)cnc(NCC(F)(F)c2cccc[n+]2[O-])c1=O)NCc1ccccc1-n1cncn1 | 0.29 µM | 0.21 nM | half-life [5]: 84 min; Cmax [6]: 860 nM
14 | O=C(Cn1ccnc(NCC(F)(F)c2cccc[n+]2[O-])c1=O)NCc1ccccc1-n1cncn1 | 0.98 µM | 7.2 nM | –
15 | O=C(Cn1ccnc(NCC(F)(F)c2ccccn2)c1=O)NCc1cc(Cl)ccc1-n1cnnn1 | 0.2 µM | 0.033 nM | half-life [7]: 120 min; Cmax [8]: 1310 nM; Ki [9]: 10 nM
16 | O=C(Cn1c(Cl)cnc(NCC(F)(F)c2cccc[n+]2[O-])c1=O)NCc1cc(Cl)ccc1-n1cnnn1 | 0.13 µM | – | –
17 | O=C(Cn1c(Cl)cnc(NCC(F)(F)c2ccccn2)c1=O)NCc1ccccc1-c1c[nH]cn1 | 1.83 µM | 4.2 nM | –
18 | N[C@@H](C(=O)N1CCC[C@H]1C(=O)NCc1cc(Cl)ccc1Cl)C(c1ccccc1)c1ccccc1 | – | 3 nM | half-life [10]: 100 min; bioavailability [11]: 45%
19 | Cc1ccc(NS(=O)(=O)Cc2ccccc2)c(=O)n1CC(=O)NCc1ccccc1-n1cncn1 | 1.06 µM | 7.3 nM | –
20 | N[C@H](Cc1ccccn1)C(=O)N1CCC[C@H]1CC(=O)NCc1ccccc1-n1cncn1 | 0.39 µM | 2 nM | –
21 | O=C(Cn1c(Cl)cnc(NCC(F)(F)c2ccccn2)c1=O)NCc1ccccc1-n1cnnn1 | 0.22 µM | 0.096 nM | –

Row | SMILES | 2x APTT [1] | Ki [2] | further results
22 | O=C(Cn1c(Cl)cnc(NCC(F)(F)c2ccccn2)c1=O)NCc1ncccc1-n1cncn1 | 0.33 µM | 0.66 nM | –
23 | Cc1ccc(NS(=O)(=O)Cc2ccccc2)c(=O)n1CC(=O)NCc1cc(Cl)ccc1-n1cnnn1 | 0.23 µM | 0.018 nM | Ki [9]: 11 nM
24 | O=C(Cn1c(Cl)cnc(NCC(F)(F)c2ccccn2)c1=O)NCc1cc(Cl)ccc1-n1cncn1 | 0.17 µM | < 0.01 nM | –
25 | O=C(Cn1c(Cl)cnc(NCC(F)(F)c2ccccn2)c1=O)NCc1ccccc1 | 2.68 µM | 12 nM | –
26 | Cn1nnc(-c2ccccc2CNC(=O)Cn2c(Cl)cnc(NCC(F)(F)c3ccccn3)c2=O)n1 | 1.72 µM | 5.8 nM | –
27 | Cc1ccc(-n2cncn2)c(CNC(=O)CN2C=CN=C(NCC(F)(F)c3ccccn3)C2)c1 | 0.33 µM | 0.24 nM | Cmax [12]: 1040 nM; half-life [13]: 72 min
28 | O=C(Cn1c(Cl)cnc(NCC(F)(F)c2ccccn2)c1=O)NCc1ccccc1-n1cnnc1 | 0.52 µM | 3.5 nM | –
29 | O=C(Cn1c(Cl)cnc(NCC(F)(F)c2ccccn2)c1=O)NCc1ccccc1-c1csnn1 | 0.6 µM | 0.84 nM | –
30 | O=C(Cn1c(Cl)cnc(NCC(F)(F)c2ccccn2)c1=O)NCc1ccccc1-c1cc[nH]n1 | 2.08 µM | 5.6 nM | –
31 | N[C@H](Cc1ccccn1)C(=O)N1CCC[C@H]1CC(=O)NCc1cc(Cl)ccc1-n1cnnn1 | 0.2 µM | 0.4 nM | –
32 | O=C(Cn1c(Cl)cnc(NCC(F)(F)c2ccccn2)c1=O)NCc1ccccc1-c1ncc[nH]1 | 2.88 µM | 7.2 nM | –
33 | O=C(Cn1c(Cl)cnc(NCC(F)(F)c2ccccn2)c1=O)NCc1cc(Cl)ccc1-n1cnnn1 | 0.18 µM | 0.0015 nM | –
34 | O=C(Cn1c(Cl)cnc(NCC(F)(F)c2ccccn2)c1=O)NCc1ccccc1-n1cccn1 | 1.9 µM | 6.9 nM | –
35 | Cc1ccc(NS(=O)(=O)Cc2ccccc2)c(=O)n1CC(=O)NCc1ccccc1-n1cnnn1 | 0.37 µM | 1.4 nM | –
36 | O=C(Cn1ccnc(NCC(F)(F)c2ccccn2)c1=O)NCc1ccccc1-n1cnnn1 | 0.52 µM | 2.7 nM | –
37 | O=C(Cn1ccnc(NCC(F)(F)c2cccc[n+]2[O-])c1=O)NCc1cc(Cl)ccc1-n1cnnn1 | 0.12 µM | 0.013 nM | Ki [9]: 5 nM
38 | O=C(Cn1c(Cl)cnc(NCC(F)(F)c2cccc[n+]2[O-])c1=O)NCc1cc(Cl)ccc1-n1cncn1 | 0.2 µM | < 0.01 nM | –
39 | O=C(Cn1ccnc(NCC(F)(F)c2cccc[n+]2[O-])c1=O)NCc1ccccc1-n1cnnn1 | 0.42 µM | 1.1 nM | Ki [9]: 370 nM
40 | O=C(Cn1c(Cl)cnc(NCC(F)(F)c2ccccn2)c1=O)NCc1ncccc1F [DPOC-4088] | – | – | T1/2 [14]: 270 min
41 | Cc1nc(N)ccc1CNC(=O)Cn1c(C)cnc(NCCc2ccccc2)c1=O [L-375378] | – | – | bioavailability [15]: 60%; bioavailability [16]: 42%; bioavailability [11]: 91%
